High-throughput results (PubChem)
PfG6PD inh = PfG6PD (Plasmodium falciparum) enzyme inhibition. PfGluPho enzyme, NADPH resazurin-diaphorase fluorescence. inhibition, % at 20 µM. 350,000 tested, 0.78% active. AID 504690;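 active means inhibition reaching at least a set limit at 20 µM in the primary screen, cut at about 59% in these data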;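 further: 0% = DMSO wells with substrate and 100% = DMSO wells lacking glucose-6-phosphate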
MC4R antagonist = antagonists of human melanocortin 4 receptor (MC4R). 360,000 tested, 0.48% active. inhibition, % at 6.5 µM. P32245. AID 540295. MC4R-expressing cells, MTII-stimulated cAMP, LANCE TR-FRET;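 active means inhibition above its plate's cutoff, the mean of tested wells on that plate plus 3 SD, cut at about 29% in these data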;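 further: 0% = Melanotan II alone and 100% = Melanotan II plus saturating MCL0020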
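system = U2OS cells with stable human MC4R expression | also added = Melanotan II challenge after compound preincubation | dosing = one concentration, 6.5 µM nominal | incubation = compound 30 min, challenge 1 h, detection 1 h | measured by = TR-FRET with Eu-cAMP and labeled anti-cAMP, 671 nm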
ABHD5-PLIN5 inh = ABHD5-PLIN5 protein interaction inhibition; Split G. princeps luciferase complementation, luminescence, 4 h; inhibition, % at 4 µM; 360,000 tested, 0.78% active;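 active means inhibition above the mean inhibition across every tested compound plus 3 SD, cut at about 22% in these data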;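 further: 0% = DMSO only wells and the 100% control is not disclosed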
B2AR ag = human beta-2 adrenergic receptor agonism by FAP; AID 504454; 340,000 tested, 0.43% active; response, % (concentration not given with the values); Am2.2-beta2AR cells, FAP receptor internalization, flow cytometry; P07550;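 active means response above a set limit, near 3 SD of response in nonfluorescent compounds, cut at about 42% in these data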
MC4R ag barr = human MC4R agonism via beta-arrestin. U2OS MC4R beta-arrestin complementation, luminescence; percent of melanotan II response, DMSO zero. activation, % at 8.9 µM. 360,000 tested, 0.98% active. AID 540308;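 active means activation above a per-plate cutoff, the mean activation of sample wells on that plate plus 3 SD, cut at about 8% in these data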
MC4R barr ag = human MC4R beta-arrestin agonism confirmation | shares compounds with MC4R ag barr | U2OS MC4R beta-arrestin recruitment, luminescence; scaled DMSO 0%, Melanotan II 100% | activation, % at 8.9 µM | 2,400 tested, 31% active;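 active means mean activation across replicates above the hit cutoff set in the earlier primary screen, cut at about 8% in these data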
MOR DOR agonist = counter-screen for MC4R agonists: agonists of mu-delta opioid heterodimer; AID 602194; activation, % at 9.2 µM; U2OS PathHunter beta-arrestin, beta-gal luminescence; percent of deltorphin B response, DMSO zero; shares compounds with MC4R ag barr; 2,400 tested, 5.8% active;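 active means mean activation across replicates exceeds the hit threshold derived in the earlier primary screen, cut at about 18% in these data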;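 further: 100% = deltorphin B at 0.9 µM final and 0% = DMSO alone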
Target sequence (P35372 whole entry, looked up): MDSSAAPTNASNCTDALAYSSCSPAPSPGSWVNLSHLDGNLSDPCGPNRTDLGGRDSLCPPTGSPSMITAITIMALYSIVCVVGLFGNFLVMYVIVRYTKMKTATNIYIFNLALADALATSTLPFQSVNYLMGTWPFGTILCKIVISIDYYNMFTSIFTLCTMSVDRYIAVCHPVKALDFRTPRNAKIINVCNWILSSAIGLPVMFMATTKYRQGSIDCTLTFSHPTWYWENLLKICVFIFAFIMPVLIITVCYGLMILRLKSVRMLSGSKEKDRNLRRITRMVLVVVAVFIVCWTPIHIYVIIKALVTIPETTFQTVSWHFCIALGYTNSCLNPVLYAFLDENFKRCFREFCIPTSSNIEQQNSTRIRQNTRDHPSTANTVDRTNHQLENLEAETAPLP
Target sequence (P41143 whole entry, looked up): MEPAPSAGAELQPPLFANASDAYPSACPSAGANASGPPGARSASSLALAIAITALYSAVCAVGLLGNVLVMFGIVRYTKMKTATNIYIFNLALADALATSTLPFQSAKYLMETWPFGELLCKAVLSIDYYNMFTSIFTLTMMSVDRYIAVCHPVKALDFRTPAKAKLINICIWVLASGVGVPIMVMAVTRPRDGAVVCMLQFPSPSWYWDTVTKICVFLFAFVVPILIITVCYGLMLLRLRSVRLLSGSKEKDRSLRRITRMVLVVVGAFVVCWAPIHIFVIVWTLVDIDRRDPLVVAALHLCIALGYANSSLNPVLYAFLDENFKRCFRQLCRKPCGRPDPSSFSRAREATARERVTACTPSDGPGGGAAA
Numbers without * were called inactive; · = not tested or not shown. Only some compounds are listed: those with a hit (about 3% of all), similar ones and a draw of the others.

SMILES	PfG6PD inh	MC4R antagonist	ABHD5-PLIN5 inh	B2AR ag	MC4R ag barr	MC4R barr ag	MOR DOR agonist
COc1ccc(NC(=O)C(NC(=O)c2ccc(C)cc2)c2ccccc2)cc1 (configuration not stated)	1.3	7.1	-3.4	4.1	-0.6	·	·
O=C(NCCOc1ccc(F)cc1)C1CCC(=O)N(CC2CCCCC2)C1 (configuration not stated)	-6.9	-1.9	-3.0	-0.9	-2.5	·	·
O=C(Nc1ccc(O)c(C(=O)O)c1)Oc1ccccc1	-4.8	0.0	-1.3	-5.7	-1.4	·	·
O=C1ON=C(c2ccc(Cl)c([N+](=O)[O-])c2)/C1=C/c1cccc([N+](=O)[O-])c1O	-9.0	9.1	5.0	-3.0	0.3	·	·
CCOC(=O)c1ccc(Cl)c(NC(=O)c2ccc(-c3ccccc3)cc2)c1	-13.5	-19.3	3.6	6.8	12.8*	3.9	16.5
CN1CCN(CCCNC(=O)c2ccc(/C=C3\Oc4ccccc4N(Cc4ccccc4F)C3=O)cc2)CC1	-36.3	2.5	9.4	12.0	6.3	·	·
O=C(COC(=O)c1cc([N+](=O)[O-])ccc1NCc1ccccc1Cl)NCC(F)(F)F	0.3	2.0	-2.5	-1.4	12.7*	3.7	4.3
CN(Cc1ccccc1)C(=S)NC(=O)c1ccc(-c2ccccc2)cc1	-17.9	-3.6	-7.4	9.1	27.5*	-4.9	2.3
Brc1cc2c(cc1-c1nc3ccccc3s1)OCO2	-9.4	8.3	-4.1	-6.0	14.9*	0.8	4.0
O=C(COc1ccc2c(c1)OCO2)Nc1ccc2c(c1)oc1ccccc12	-11.1	-0.1	-4.6	2.8	22.2*	21.0*	3.1
O=C(CCC1CCN(Cc2ccc(Cl)cc2)CC1)NC1CC1	-8.7	6.7	5.0	1.0	0.7	·	·
CCCC[C@@H]1CCCO[C@@](C(=O)NCc2ccc(C)o2)(C(F)(F)F)C1	11.4	12.4	10.3	4.4	-1.6	·	·
CC(/C=C/C=C/c1ccccc1)=N/NC(=O)CNc1ccc(C)cc1	6.7	-17.6	0.4	0.0	13.8*	0.8	3.5
COc1ccc(Nc2nnc(-c3ccc(C)cc3)c3ccccc23)cc1C(=O)N1CCCCC1	0.3	10.2	0.2	20.8	-0.8	·	·
Cc1ccc(C)c(NC(=O)c2ccc3c(c2)CCN3S(C)(=O)=O)c1	-9.0	11.6	2.8	·	0.4	·	·
CC(C)CC(=O)OC1C(N2CCOCC2)c2c(ccc(/C=C/C(=O)N3CCOCC3)c2O)OC1(C)C (configuration not stated)	-1.8	0.7	1.6	5.8	12.4*	5.0	3.2
COc1cc(-c2cc(NC=O)c3ncc(-c4ccc(C(C)=O)cc4)n3c2)cc(OC)c1OC	·	-0.7	-4.0	·	25.9*	18.5*	2.1
CCN1C(=O)/C(=C2/Sc3ccc(OC)cc3N2C)SC1=Nc1cccc(O)c1	-3.8	13.9	0.4	14.7	14.0*	16.9*	11.8
CSc1ccc(OC2(C)CCN(Cc3ccc(C(C)C)cc3)C2)cc1 (configuration not stated)	·	4.6	-12.2	·	11.6*	2.0	5.6
CCN(CC(=O)NCc1ccc(Cl)cc1)C(=O)CN1C(=O)NC(C)(c2ccccc2)C1=O (configuration not stated)	5.5	-3.1	-2.4	-5.1	-2.9	·	·
CCCCCCOc1ccc(/C(C)=N/NC2=NCCN2)cc1[N+](=O)[O-]	-6.1	4.3	8.4	10.8	14.3*	11.5*	10.0
Cc1cccc(C(C)C)c1NC(=O)COC(=O)c1cccc(S(=O)(=O)N2CCc3ccccc3C2)c1	-14.8	-6.2	0.4	-5.8	18.2*	8.6*	7.2
COc1cc(Cl)ccc1OCc1cc(C(=O)N(C)CC2CCCCO2)no1 (configuration not stated)	0.6	-1.1	1.2	-6.1	-3.3	·	·
COCCNC(=O)c1ccc(-n2c(SCc3cc(F)ccc3F)nc3ccccc3c2=O)cc1	-16.9	6.6	-6.0	12.0	12.4*	8.3*	3.8
N=c1n(CC(=O)c2ccc(Br)s2)c2ccccc2n1Cc1ccccc1	14.9	-2.5	14.6	13.9	13.8*	13.2*	18.1*
COc1ccccc1C(=O)COC(=O)CNS(=O)(=O)c1ccc(C)c(C)c1	8.8	27.8	2.1	-9.0	-0.5	·	·
COc1ccc(NC(=O)c2cccc(OC(=S)N3CCOCC3)c2)cc1	-0.4	0.8	11.5	6.5	2.0	·	·
